In ChEMBL document CHEMBL4373711, “Development of 3,5-Dinitrophenyl-Containing 1,2,4-Triazoles and Their Trifluoromethyl Analogues as Highly Efficient Antitubercular Agents Inhibiting Decaprenylphosphoryl-β-d-ribofuranose 2'-Oxidase” (J Med Chem, 2019):
Values after ≈ are worked out from the molar mass of the structure shown. Active and inactive are the calls of the source. The calls are words filed in the database; no cut-off is given here.

Assays:
[1] = tested on: Mycobacterium kansasii; assay: Antimycobacterial activity against Mycobacterium kansasii 6509/96 after 21 days; assay type: functional; conditions: 6509/96, 504 h
Summary of the method: (§1)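 Microdilution in Šula's semisynthetic medium; compounds in DMSO at 32–0.03 µM. Inoculum from 1.0 McFarland suspension diluted 10-4. […] Isoniazid and rifampicin as reference drugs.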

[2] = tested on: HepG2; assay: Cytotoxicity against human HepG2 cells assessed as reduction in cell viability after 48 hrs by CellTiter 96 aqueous one solution assay; assay type: cell-based; conditions: HepG2, 48 h
[3] = tested on: Mycobacterium tuberculosis; assay: Antimycobacterial activity against XDR Mycobacterium tuberculosis Praha 131 after 21 days; assay type: functional; conditions: Praha 131, 504 h
Summary of the method: (§2)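 M. tuberculosis strains (H37Rv and clinical MDR/XDR isolates) tested by microdilution in Šula's semisynthetic medium. Compounds were dissolved in DMSO and tested at 32 to 0.03 µM in twofold steps. Inoculum was a 1.0 McFarland suspension diluted 10-3. Plates were incubated at 37 °C and read at 14 and 21 days.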

[4] = tested on: A-431; assay: Cytotoxicity against human A431 cells assessed as reduction in cell viability after 48 hrs by CellTiter 96 aqueous one solution assay; assay type: cell-based; conditions: A-431, 48 h
[5] = Cytotoxicity against human A431 cells assessed as cell viability at 30 uM after 48 hrs by CellTiter 96 aqueous one solution assay relative to control; assay type: cell-based, A-431; conditions: read-out: Activity
Summary of the method: (§3)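 HepG2 (DMEM, 10% FBS, 1 mM pyruvate) or A431 (DMEM, 10% FBS) seeded 10,000 cells/well, 24 h at 37 °C, 5% CO2, then 30 µM compound for 48 h. MTS reagent 60 min, absorbance 490 nm, background subtracted; 0.1% DMSO vehicle = 100%, 10% SDS = 0% viability.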

[6] = tested on: Mycobacterium kansasii; assay: Antimycobacterial activity against Mycobacterium kansasii CNCTC My 235/80 after 21 days; assay type: functional; conditions: CNCTC My 235/80, 504 h; summary of the method: as §1
[7] = Cytotoxicity against human HepG2 cells assessed as cell viability at 30 uM after 48 hrs by CellTiter 96 aqueous one solution assay relative to control; assay type: cell-based; conditions: read-out: Activity; summary of the method: as §3
[8] = tested on: Mycobacterium avium; assay: Antimycobacterial activity against Mycobacterium avium CNCTC My 330/88 after 14 days; assay type: functional; conditions: CNCTC My 330/88, 336 h
Summary of the method: (§4)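 M. avium was tested by microdilution in Šula's semisynthetic medium, with compounds dissolved in DMSO and serially diluted from 1000 down to 1. Inoculum was a 1.0 McFarland suspension diluted 10-5. Plates were incubated at 37 °C and read at 14 and 21 days. […] Isoniazid and rifampicin served as standards.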

[9] = tested on: Mycobacterium tuberculosis; assay: Antimycobacterial activity against Mycobacterium tuberculosis H37Rv CNCTC My 331/88 after 14 days; assay type: functional; conditions: H37Rv CNCTC My 331/88, 336 h; summary of the method: as §2
[10] = tested on: Mycobacterium kansasii; assay: Antimycobacterial activity against Mycobacterium kansasii 6509/96 after 7 days; assay type: functional; conditions: 6509/96, 168 h; summary of the method: as §1
[11] = tested on: Mycobacterium kansasii; assay: Antimycobacterial activity against Mycobacterium kansasii CNCTC My 235/80 after 14 days; assay type: functional; conditions: CNCTC My 235/80, 336 h; summary of the method: as §1
[12] = tested on: Mycobacterium avium; assay: Antimycobacterial activity against Mycobacterium avium CNCTC My 330/88 after 21 days; assay type: functional; conditions: CNCTC My 330/88, 504 h; summary of the method: as §4
[13] = tested on: Mycobacterium kansasii; assay: Antimycobacterial activity against Mycobacterium kansasii CNCTC My 235/80 after 7 days; assay type: functional; conditions: CNCTC My 235/80, 168 h; summary of the method: as §1
[14] = tested on: Mycobacterium tuberculosis; assay: Antimycobacterial activity against Mycobacterium tuberculosis H37Rv CNCTC My 331/88 after 21 days; assay type: functional; conditions: H37Rv CNCTC My 331/88, 504 h; summary of the method: as §2
[15] = tested on: Mycobacterium tuberculosis; assay: Antimycobacterial activity against XDR Mycobacterium tuberculosis Praha 131 after 14 days; assay type: functional; conditions: for MIC99: Praha 131, 336 h; summary of the method: as §2
[16] = tested on: Mycobacterium kansasii; assay: Antimycobacterial activity against Mycobacterium kansasii 6509/96 after 14 days; assay type: functional; conditions: 6509/96, 336 h; summary of the method: as §1
[17] = tested on: Trichophyton interdigitale; assay: Antifungal activity against Trichophyton interdigitale ATCC 9533 CCM 8377 at highest concentration measured after 72 to 120 hrs by alamar blue dye based broth microdilution assay; assay type: functional
[18] = tested on: Lichtheimia corymbifera; assay: Antifungal activity against Lichtheimia corymbifera CCM 8077 at highest concentration measured after 24 to 48 hrs by alamar blue dye based broth microdilution assay; assay type: functional, organism-based
[19] = tested on: Staphylococcus aureus; assay: Antibacterial activity against methicillin-resistant Staphylococcus aureus subsp. aureus ATCC 43300 CCM 4750 at highest concentration measured after 24 to 48 hrs by alamar blue dye based broth microdilution assay; assay type: functional, organism-based
[20] = tested on: Aspergillus fumigatus; assay: Antifungal activity against Aspergillus fumigatus ATCC 204305 at highest concentration measured after 24 to 48 hrs by alamar blue dye based broth microdilution assay; assay type: functional, organism-based
[21] = tested on: Escherichia coli; assay: Antibacterial activity against Escherichia coli ATCC 25922 CCM 3954 at highest concentration measured after 24 to 48 hrs by alamar blue dye based broth microdilution assay; assay type: functional, organism-based
[22] = tested on: Staphylococcus epidermidis; assay: Antibacterial activity against Staphylococcus epidermidis at highest concentration measured after 24 to 48 hrs by alamar blue dye based broth microdilution assay; assay type: functional, organism-based
[23] = tested on: Serratia marcescens; assay: Antibacterial activity against Serratia marcescens at highest concentration measured after 24 to 48 hrs by alamar blue dye based broth microdilution assay; assay type: functional, organism-based
[24] = tested on: Enterococcus faecalis; assay: Antibacterial activity against Enterococcus faecalis ATCC 29212 CCM 4224 at highest concentration measured after 24 to 48 hrs by alamar blue dye based broth microdilution assay; assay type: functional, organism-based
[25] = tested on: Staphylococcus aureus; assay: Antibacterial activity against Staphylococcus aureus subsp. aureus ATCC 29213 CCM 4223 at highest concentration measured after 24 to 48 hrs by alamar blue dye based broth microdilution assay; assay type: functional, organism-based
[26] = tested on: Aspergillus flavus; assay: Antifungal activity against Aspergillus flavus CCM 8363 at highest concentration measured after 24 to 48 hrs by alamar blue dye based broth microdilution assay; assay type: functional, organism-based
[27] = tested on: Candida tropicalis; assay: Antifungal activity against Candida tropicalis ATCC 750 CCM 8264 at highest concentration measured after 24 to 48 hrs by alamar blue dye based broth microdilution assay; assay type: functional, organism-based
[28] = tested on: Candida albicans; assay: Antifungal activity against Candida albicans ATCC 24433 CCM 8320 at highest concentration measured after 24 to 48 hrs by alamar blue dye based broth microdilution assay; assay type: functional, organism-based
[29] = tested on: Pseudomonas aeruginosa; assay: Antibacterial activity against Pseudomonas aeruginosa ATCC 27853 CCM 3955 at highest concentration measured after 24 to 48 hrs by alamar blue dye based broth microdilution assay; assay type: functional, organism-based
[30] = tested on: Candida parapsilosis; assay: Antifungal activity against Candida parapsilosis ATCC 22019 CCM 8260 at highest concentration measured after 24 to 48 hrs by alamar blue dye based broth microdilution assay; assay type: functional, organism-based
[31] = tested on: Pichia kudriavzevii; assay: Antifungal activity against Candida krusei ATCC 6258 CCM8271 at highest concentration measured after 24 to 48 hrs by alamar blue dye based broth microdilution assay; assay type: functional, organism-based
[32] = tested on: Klebsiella pneumoniae; assay: Antibacterial activity against Klebsiella pneumoniae at highest concentration measured after 24 to 48 hrs by alamar blue dye based broth microdilution assay; assay type: functional, organism-based

Compound | MIC99 [1] [µM] | IC50 [2] [µM] | MIC99 [3] [µM] | IC50 [4] [µM] | viability at 48 h, 30 µM [5] [%] | MIC99 [6] [µM] | viability at 48 h, 30 µM [7] [%] | MIC99 [8] [µM] | MIC99 [9] [µM] | MIC99 [10] [µM] | MIC99 [11] [µM] | MIC99 [12] [µM] | MIC99 [13] [µM] | MIC99 [14] [µM] | MIC99 [15] [µM] | MIC99 [16] [µM] | Activity [17] | Activity [18] | Activity [19] | Activity [20] | also measured
O=[N+]([O-])c1cc(CSc2nnc(C3CCCCC3)n2Cc2ccccc2)cc(C(F)(F)F)c1 | 32 (≈ 15.2 µg/mL) | > 30 | 16 (≈ 7.62 µg/mL) | > 30 | 67 | 16 (≈ 7.62 µg/mL) | 79 | 250 (≈ 119 µg/mL) | 16 (≈ 7.62 µg/mL) | 16 (≈ 7.62 µg/mL) | 16 (≈ 7.62 µg/mL) | 250 (≈ 119 µg/mL) | 16 (≈ 7.62 µg/mL) | 16 (≈ 7.62 µg/mL) | 16 (≈ 7.62 µg/mL) | 16 (≈ 7.62 µg/mL) | – | – | – | – | –
GENTAMICIN | – | – | – | – | – | – | – | – | – | – | – | – | – | – | – | – | – | – | – | – | MIC>99 [15]: > 8 µM
O=[N+]([O-])c1cc(CSc2nnc(-c3ccc(Br)cc3)n2Cc2ccccc2)cc([N+](=O)[O-])c1 | 4 (≈ 2.11 µg/mL) | > 30 | 4 (≈ 2.11 µg/mL) | > 30 | 93 | 4 (≈ 2.11 µg/mL) | 173 | 250 (≈ 132 µg/mL) | 2 (≈ 1.05 µg/mL) | 2 (≈ 1.05 µg/mL) | 2 (≈ 1.05 µg/mL) | 250 (≈ 132 µg/mL) | 1 (≈ 0.526 µg/mL) | 4 (≈ 2.11 µg/mL) | 4 (≈ 2.11 µg/mL) | 4 (≈ 2.11 µg/mL) | inactive | inactive | inactive | inactive | Activity [21]: inactive; Activity [22]: inactive; Activity [23]: inactive; Activity [24]: inactive; Activity [25]: inactive; Activity [26]: inactive; Activity [27]: inactive; Activity [28]: inactive; Activity [29]: inactive; Activity [30]: inactive; Activity [31]: inactive; Activity [32]: inactive
Cn1c(SCc2ccccc2)nnc1-c1cc([N+](=O)[O-])cc([N+](=O)[O-])c1 | 0.25 (≈ 0.0928 µg/mL) | > 30 | 0.03 (≈ 0.0111 µg/mL) | > 30 | 108 | 0.25 (≈ 0.0928 µg/mL) | 161 | 16 (≈ 5.94 µg/mL) | 0.03 (≈ 0.0111 µg/mL) | 0.06 (≈ 0.0223 µg/mL) | 0.25 (≈ 0.0928 µg/mL) | 16 (≈ 5.94 µg/mL) | 0.25 (≈ 0.0928 µg/mL) | 0.03 (≈ 0.0111 µg/mL) | 0.03 (≈ 0.0111 µg/mL) | 0.125 (≈ 0.0464 µg/mL) | inactive | inactive | inactive | inactive | Activity [21]: inactive; Activity [22]: inactive; Activity [23]: inactive; Activity [24]: inactive; Activity [25]: inactive; Activity [26]: inactive; Activity [27]: inactive; Activity [28]: inactive; Activity [29]: inactive; Activity [30]: inactive; Activity [31]: inactive; Activity [32]: inactive
